The text below walks through data of paper PMC3288198 (ACS Chemical Biology, 2011).

Where two headings read alike, the source gives them in different places.

One data set deals with HDAC1 (Homo sapiens, UniProt Q13547). Nature of the data set: HDAC deacetylase homogenous fluorescence assay, HDAC1. The data set is classed as biochemical. Summed up: (§1)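 Baculovirus-expressed recombinant human enzyme (HDAC3 as HDAC3/N-CoR2 complex) incubated with serially diluted test compound over a 12-point titration. Substrate: acetylated AMC-K(Ac)GL. Deacetylated product cleaved by lysine peptidase to free MCA, read at ex 355/em 460 nm. Data normalised to control plate by plate. IC50 and SD from non-linear regression; Ki via Cheng-Prusoff, Ki = IC50/(1+[S]/Km).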
Sequence of HDAC1 (Q13547 whole entry): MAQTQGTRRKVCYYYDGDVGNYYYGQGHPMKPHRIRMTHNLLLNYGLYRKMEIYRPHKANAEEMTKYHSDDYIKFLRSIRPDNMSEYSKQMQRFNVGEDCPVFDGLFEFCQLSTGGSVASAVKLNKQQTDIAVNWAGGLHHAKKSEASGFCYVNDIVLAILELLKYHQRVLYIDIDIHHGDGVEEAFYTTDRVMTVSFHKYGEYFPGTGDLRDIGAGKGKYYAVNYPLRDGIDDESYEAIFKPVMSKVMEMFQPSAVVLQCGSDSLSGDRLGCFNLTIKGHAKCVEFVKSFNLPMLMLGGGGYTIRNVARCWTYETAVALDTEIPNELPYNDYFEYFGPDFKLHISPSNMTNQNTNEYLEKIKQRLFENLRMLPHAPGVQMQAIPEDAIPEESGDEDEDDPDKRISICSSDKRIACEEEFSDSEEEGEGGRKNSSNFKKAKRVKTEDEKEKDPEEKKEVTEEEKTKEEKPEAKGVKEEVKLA

The next data set deals with HDAC2 (Homo sapiens, UniProt Q92769). As to the kind of experiment: HDAC deacetylase homogenous fluorescence assay, HDAC2. It counts as biochemical. Particulars: for Ki: read-out: HDAC2 Ki, converted from IC50 using Cheng-Prusoff equation. In outline: as §1
Sequence of HDAC2 (Q92769 whole entry): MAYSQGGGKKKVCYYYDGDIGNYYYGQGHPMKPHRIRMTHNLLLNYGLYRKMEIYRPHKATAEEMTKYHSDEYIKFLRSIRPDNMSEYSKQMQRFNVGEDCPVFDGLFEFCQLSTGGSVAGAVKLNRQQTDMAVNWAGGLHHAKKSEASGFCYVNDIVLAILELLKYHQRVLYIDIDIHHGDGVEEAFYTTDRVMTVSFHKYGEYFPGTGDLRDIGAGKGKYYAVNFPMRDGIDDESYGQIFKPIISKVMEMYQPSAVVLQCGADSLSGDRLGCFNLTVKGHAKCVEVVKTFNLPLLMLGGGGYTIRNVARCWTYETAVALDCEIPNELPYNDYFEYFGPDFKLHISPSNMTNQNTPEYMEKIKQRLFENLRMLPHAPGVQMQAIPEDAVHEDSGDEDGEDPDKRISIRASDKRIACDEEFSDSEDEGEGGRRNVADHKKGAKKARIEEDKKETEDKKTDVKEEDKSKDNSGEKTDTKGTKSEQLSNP
The target of a further data set is T1, HDAC6 (Homo sapiens, UniProt Q9UBN7).
T1 sequence (Q9UBN7 1-1215): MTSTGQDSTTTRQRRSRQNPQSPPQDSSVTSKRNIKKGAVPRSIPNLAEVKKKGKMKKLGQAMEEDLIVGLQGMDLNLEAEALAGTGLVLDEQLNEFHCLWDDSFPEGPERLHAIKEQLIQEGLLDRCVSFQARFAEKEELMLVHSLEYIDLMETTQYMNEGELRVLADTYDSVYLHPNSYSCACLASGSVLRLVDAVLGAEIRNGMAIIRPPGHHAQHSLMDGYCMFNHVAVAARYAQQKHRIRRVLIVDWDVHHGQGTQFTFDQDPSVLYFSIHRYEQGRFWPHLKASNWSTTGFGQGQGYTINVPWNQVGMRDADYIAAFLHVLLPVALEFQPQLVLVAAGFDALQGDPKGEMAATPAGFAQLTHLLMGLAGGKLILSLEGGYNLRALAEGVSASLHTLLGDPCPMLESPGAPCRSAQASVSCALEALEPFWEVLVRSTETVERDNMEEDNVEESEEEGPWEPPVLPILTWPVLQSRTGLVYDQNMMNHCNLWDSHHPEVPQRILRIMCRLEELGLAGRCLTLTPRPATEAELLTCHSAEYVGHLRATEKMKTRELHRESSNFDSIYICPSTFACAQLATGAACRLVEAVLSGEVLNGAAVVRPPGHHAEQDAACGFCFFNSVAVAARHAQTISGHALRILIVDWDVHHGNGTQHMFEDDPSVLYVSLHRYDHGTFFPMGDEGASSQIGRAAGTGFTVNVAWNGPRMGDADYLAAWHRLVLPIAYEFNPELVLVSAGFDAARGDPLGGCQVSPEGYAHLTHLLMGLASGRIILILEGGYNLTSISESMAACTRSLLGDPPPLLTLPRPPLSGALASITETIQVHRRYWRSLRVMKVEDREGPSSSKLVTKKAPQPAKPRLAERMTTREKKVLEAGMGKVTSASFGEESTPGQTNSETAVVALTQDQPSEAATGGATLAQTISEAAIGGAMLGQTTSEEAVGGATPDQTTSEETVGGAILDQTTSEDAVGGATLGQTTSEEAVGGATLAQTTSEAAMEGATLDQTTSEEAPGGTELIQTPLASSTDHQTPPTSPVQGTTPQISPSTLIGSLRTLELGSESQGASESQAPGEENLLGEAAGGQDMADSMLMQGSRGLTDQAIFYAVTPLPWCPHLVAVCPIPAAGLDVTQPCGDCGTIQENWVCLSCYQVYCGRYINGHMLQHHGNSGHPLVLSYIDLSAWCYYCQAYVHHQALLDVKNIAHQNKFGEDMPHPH
Nature of the data set: HDAC deacetylase homogenous fluorescence assay, HDAC6. The data set is classed as biochemical. Summed up: as §1

Another data set concerns the target HDAC9 (Homo sapiens, UniProt Q9UKV0). Nature of the data set: HDAC deacetylase homogenous fluorescence assay, HDAC9. It counts as biochemical. In outline:
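Recombinant human enzyme (HDAC5, 8, 9 baculovirus-expressed) incubated with serially diluted test compound over a 12-point titration. Substrate: trifluoroacetylated AMC-K(TFA)GL. Peptidase development releases MCA, read at ex 355/em 460 nm. Activity normalised to plate controls. IC50 and SD by non-linear regression; Ki by Cheng-Prusoff, Ki = IC50/(1+[S]/Km).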

A further data set deals with T2, HDAC10 (Homo sapiens, UniProt Q969S8).
T2 sequence (Q969S8 1-669): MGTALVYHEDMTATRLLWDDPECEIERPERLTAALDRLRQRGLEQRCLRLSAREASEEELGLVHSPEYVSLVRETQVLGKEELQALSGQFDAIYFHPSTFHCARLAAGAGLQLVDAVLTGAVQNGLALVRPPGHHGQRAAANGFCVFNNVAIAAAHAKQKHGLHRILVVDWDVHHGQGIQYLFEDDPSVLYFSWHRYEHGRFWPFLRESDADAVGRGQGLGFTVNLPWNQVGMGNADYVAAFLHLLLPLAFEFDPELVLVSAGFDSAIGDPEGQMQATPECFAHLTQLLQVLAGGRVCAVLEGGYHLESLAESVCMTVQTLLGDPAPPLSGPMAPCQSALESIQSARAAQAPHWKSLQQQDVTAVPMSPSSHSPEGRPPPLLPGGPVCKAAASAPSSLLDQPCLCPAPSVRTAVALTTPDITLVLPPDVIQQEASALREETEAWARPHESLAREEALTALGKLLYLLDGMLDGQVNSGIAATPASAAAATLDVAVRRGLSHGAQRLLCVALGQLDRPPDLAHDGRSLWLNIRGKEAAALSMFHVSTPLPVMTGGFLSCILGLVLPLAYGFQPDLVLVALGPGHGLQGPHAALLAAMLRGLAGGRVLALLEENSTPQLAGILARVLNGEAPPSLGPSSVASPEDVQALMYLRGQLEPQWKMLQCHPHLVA
Nature of the data set: HDAC deacetylase homogenous fluorescence assay, HDAC10. It counts as biochemical. In outline: as §1

The test system of data set [1] is non-proliferating PBMC (no mitogen stimulation). As to the kind of experiment: Viability of resting PBMC. The data set is classed as cell-based, human.
The subject of the next data set is acetylated tubulin. As to the kind of experiment: Western blot of acetylated tubulin in MV4-11 cells. The data set is classed as cell-based, human. In outline: (§2)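 MV4-11 cells (10% heat-inactivated FBS, 37°C, 5% CO2) treated with test compound at a range of concentrations. Washed in cold HBSS and lysed 30 min in low-salt Tris pH 7.4 buffer with protease/phosphatase inhibitors and 1 μM TSA, then sonicated. LDS-denatured lysates run on 4–12% gradient gels. Probes: acetyl-H3, acetyl-H4, total H3, acetyl-α-tubulin, tubulin. HRP secondary, ECL read-out.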
(Immunoblotting shows a protein as a band on a membrane.)

The subject of data set [2] is acetylated histone H3 and H4. As to the kind of experiment: Western blot of acetylated histone H3/H4 in MV4-11 cells. It counts as cell-based, human. In outline:
as §2

In a further data set the test system is ubiquitinated protein. Nature of the data set: Western blot of total ubiquitinated protein in MV4-11 cells. Particulars: within 3 hr. It counts as cell-based, human.
[3] abbreviates: read-out: HDAC1 IC50, 12 point titration, acetylated substrate.
Setting [4] is: read-out: HDAC1 Ki, converted from IC50 using Cheng-Prusoff equation.
The mark [5] stands for this setting: read-out: HDAC2 IC50, 12 point titration, acetylated substrate.
The mark [6] stands for this setting: read-out: HDAC6 IC50, 12 point titration, acetylated substrate.
The mark [7] stands for this setting: read-out: HDAC6 Ki, converted from IC50 using Cheng-Prusoff equation.
Setting [8] is: read-out: HDAC9 IC50, 12 point titration, trifluoroacetylated substrate.
Where [9] appears, read: read-out: HDAC9 Ki, converted from IC50 using Cheng-Prusoff equation.
Setting [10] is: read-out: HDAC10 IC50, 12 point titration, acetylated substrate.

Sequence of HDAC9 (Q9UKV0 whole entry): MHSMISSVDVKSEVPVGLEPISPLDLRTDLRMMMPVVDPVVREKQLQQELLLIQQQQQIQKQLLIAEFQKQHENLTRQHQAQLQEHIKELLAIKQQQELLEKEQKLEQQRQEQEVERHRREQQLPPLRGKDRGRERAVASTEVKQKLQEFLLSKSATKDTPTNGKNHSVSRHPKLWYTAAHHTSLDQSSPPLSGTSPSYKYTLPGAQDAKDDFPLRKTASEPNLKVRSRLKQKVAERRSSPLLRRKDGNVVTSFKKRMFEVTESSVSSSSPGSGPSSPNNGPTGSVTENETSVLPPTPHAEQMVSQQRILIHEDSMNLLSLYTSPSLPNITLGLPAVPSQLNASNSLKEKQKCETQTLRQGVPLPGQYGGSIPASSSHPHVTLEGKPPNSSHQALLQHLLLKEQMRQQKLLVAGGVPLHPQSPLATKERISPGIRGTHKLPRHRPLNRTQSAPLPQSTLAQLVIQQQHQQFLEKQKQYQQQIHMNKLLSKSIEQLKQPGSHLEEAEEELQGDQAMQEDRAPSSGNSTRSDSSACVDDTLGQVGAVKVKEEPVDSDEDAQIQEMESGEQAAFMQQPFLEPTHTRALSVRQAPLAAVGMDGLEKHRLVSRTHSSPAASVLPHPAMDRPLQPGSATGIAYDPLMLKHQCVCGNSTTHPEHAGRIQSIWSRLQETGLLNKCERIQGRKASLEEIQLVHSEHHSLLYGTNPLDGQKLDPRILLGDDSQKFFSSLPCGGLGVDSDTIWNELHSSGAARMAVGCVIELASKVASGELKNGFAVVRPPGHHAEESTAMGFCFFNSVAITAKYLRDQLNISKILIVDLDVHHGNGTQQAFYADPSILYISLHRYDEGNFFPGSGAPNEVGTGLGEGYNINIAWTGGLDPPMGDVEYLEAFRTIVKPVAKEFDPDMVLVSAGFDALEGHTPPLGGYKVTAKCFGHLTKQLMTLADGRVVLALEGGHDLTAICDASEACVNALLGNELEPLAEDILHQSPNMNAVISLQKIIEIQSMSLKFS

Regarding `COc1ccc2c(c1)CC[C@@H]1[C@@H]2CC[C@]2(C)[C@@H](NCCCCCCN3C(=O)C=CC3=O)CC[C@@H]12` [U-73122, 1-[6-[[(17beta)-3-methoxyestra-1,3,5([10])-trien-17-yl]amion]hexyl]-1H-pyrrole-2,5-dione], the IC50 at HDAC1 (setting [3]) was 38.4 ± 15.5 µM; at HDAC2 (setting [5]) it was over 100 µM; on HDAC6 (setting [6]), 45.2 ± 12.6 µM; on HDAC9 (setting [8]), 29.8 ± 5.6 µM; at HDAC10 (setting [10]) it was over 100 µM. The Ki at HDAC1 (setting [4]) was found to be 4110 nM; on HDAC6 (setting [7]), 11 µM; at HDAC9 (setting [9]) it was 12.7 µM.
`O=c1c2ccccc2[se]n1-c1ccccc1` [Ebselen, 2-phenyl-1,2-benzisoselenazol-3(2H)-one]: the IC50 amounted to 1.5 ± 0.4 µM against HDAC1; 1.4 ± 0.3 µM against HDAC2; 12.8 ± 2.6 µM against HDAC6; 0.97 ± 0.5 µM against HDAC9; 0.95 ± 0.4 µM against HDAC10. The Ki was 150 nM at HDAC1, 80 nM at HDAC2, 3.1 µM on HDAC6 and 420 nM on HDAC10.
Turning to `O=C1C(SCCO)=C(SCCO)C(=O)c2ccccc21` [NSC-95397, 2,3-bis[(2-Hydroxyethyl)thio]-1,4-naphthoquinone], the IC50 on HDAC1 was over 180 µM; at HDAC2, over 100 µM; on HDAC6 it was 12.7 ± 2.5 µM; against HDAC9, 4.8 ± 1.4 µM; on HDAC10 it was 14.5 ± 1.5 µM. For the same compound, the values for the Ki at HDAC6, at HDAC9 and on HDAC10 were 3.07 µM, 2.04 µM and 6400 nM, respectively. The “effect on resting (non-proliferating) PBMC viability” value in [1] was “inactive”; in data set [1] (listed as NSC) it was “not affected”. Also, in the data set with acetylated tubulin, the “induction of acetylated tubulin” value is given as “induces hyperacetylated tubulin”. For the same compound, the “effect on acetylated histone H3/H4 levels” value in [2] is on record as “without an increase in acetylated histone levels”. For the same compound, the “total ubiquitinated protein level” value in the data set on ubiquitinated protein is reported as “increase in total ubiquitinated protein level”.
Consider `OC[C@H]1O[C@H]([S-])[C@H](O)[C@@H](O)[C@@H]1O.[Au+]` [Aurothioglucose, 1-thio-D-glucopyronaose gold salt], for which the IC50 on HDAC1 (setting [3]) is 4.4 ± 1.1 µM; at HDAC2 (setting [5]), over 180 µM; on HDAC6 (setting [6]), 14.4 ± 5.8 µM; on HDAC9 (setting [8]) it was 2.8 ± 0.1 µM; on HDAC10 (setting [10]) it was 4.9 ± 1.5 µM. Moreover, the Ki at HDAC1 (setting [4]) was determined as 470 nM; on HDAC6 (setting [7]), 3.49 µM; at HDAC9 (setting [9]), 1.19 µM; on HDAC10 (read-out: HDAC10 Ki, converted from IC50 using Cheng-Prusoff equation) it was 2160 nM.
As for `NC(N)=Nc1ccc2[nH]c3c(c2c1)C[C@@]1(O)[C@H]2Cc4ccc(O)c5c4[C@@]1(CCN2CC1CC1)[C@H]3O5` [GNTI, guanidinyl-naltrindole di-trifluoroacetate], the IC50 was 30.2 ± 7.3 µM on HDAC1 (setting [3]); 26.2 ± 7.6 µM on HDAC2 (setting [5]); over 180 µM at HDAC6 (setting [6]); 12.3 ± 1.7 µM on HDAC9 (setting [8]); over 180 µM on HDAC10 (setting [10]). The figures for the Ki at HDAC1 (setting [4]), on HDAC2 and at HDAC9 (setting [9]) were 3240 nM, 1480 nM and 5.23 µM, respectively.

By IC50 is commonly meant the concentration that gives 50% inhibition. What is called Ki is a dissociation constant, usually derived from enzyme kinetics or from competition with a known ligand.
